Compound activity as filed in PubChem.
In the library only some 3% were active in any assay of this set; here they are far more common.
T cruzi repl – inhibitors of intracellular T. cruzi growth, primary screen, luminescence, NIH3T3 host cells. T. cruzi beta-gal in NIH3T3, 90 h. inhibition, % (no concentration beside the values). 300,000 tested, 1.4% active. AID 1885, 2009;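 active = mean inhibition across valid replicates above about 55%, limit read from the data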;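 also: signal also drops with host cell toxicity which is not excluded here; 0% = plate median of DMSO wells and 100% = zero luminescence signal; higher percent means less beta-gal luminescence so fewer parasites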
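Material: NIH/3T3 host cells with β-galactosidase reporter T. cruzi; Input: 5,000 host fibroblasts per well; Medium: DMEM, 2% fetal bovine serum; Compound: 50 nL DMSO compound solution per well; Schedule: 3 h host attachment, then at least 90 h co-culture; Detection: luminescent β-galactosidase signal after 60 min lysis.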
HIF activator – HIF pathway transcriptional activators, primary screen, cell-based, U2OS HRE-luciferase, luminescence | U2OS HRE-luciferase reporter; normalized: DMSO 0%, desferrioxamine 100% | activation, % at 7.5 µM (by protocol) | 300,000 tested, 0.32% active;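 active = mean activation of at least 10% of the iron chelator positive control signal, with at least half of replicates also reaching 10%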
CendR NRP1 mod – modulators of CendR peptide binding to NRP-1, primary screen, biochemical, fluorescence polarization, uHTS; FAM-RPARPAR peptide binding to NRP-1; inhibition, % at 25 µM; 360,000 tested, 0.85% active; AID 602438, 2012;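 active = inhibition or corrected inhibition above about 18%, plus a signal ratio from 0.5 to 1.5, limit read from the data, passing the limit was not always enough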
Target sequence (O14786 whole entry, looked up): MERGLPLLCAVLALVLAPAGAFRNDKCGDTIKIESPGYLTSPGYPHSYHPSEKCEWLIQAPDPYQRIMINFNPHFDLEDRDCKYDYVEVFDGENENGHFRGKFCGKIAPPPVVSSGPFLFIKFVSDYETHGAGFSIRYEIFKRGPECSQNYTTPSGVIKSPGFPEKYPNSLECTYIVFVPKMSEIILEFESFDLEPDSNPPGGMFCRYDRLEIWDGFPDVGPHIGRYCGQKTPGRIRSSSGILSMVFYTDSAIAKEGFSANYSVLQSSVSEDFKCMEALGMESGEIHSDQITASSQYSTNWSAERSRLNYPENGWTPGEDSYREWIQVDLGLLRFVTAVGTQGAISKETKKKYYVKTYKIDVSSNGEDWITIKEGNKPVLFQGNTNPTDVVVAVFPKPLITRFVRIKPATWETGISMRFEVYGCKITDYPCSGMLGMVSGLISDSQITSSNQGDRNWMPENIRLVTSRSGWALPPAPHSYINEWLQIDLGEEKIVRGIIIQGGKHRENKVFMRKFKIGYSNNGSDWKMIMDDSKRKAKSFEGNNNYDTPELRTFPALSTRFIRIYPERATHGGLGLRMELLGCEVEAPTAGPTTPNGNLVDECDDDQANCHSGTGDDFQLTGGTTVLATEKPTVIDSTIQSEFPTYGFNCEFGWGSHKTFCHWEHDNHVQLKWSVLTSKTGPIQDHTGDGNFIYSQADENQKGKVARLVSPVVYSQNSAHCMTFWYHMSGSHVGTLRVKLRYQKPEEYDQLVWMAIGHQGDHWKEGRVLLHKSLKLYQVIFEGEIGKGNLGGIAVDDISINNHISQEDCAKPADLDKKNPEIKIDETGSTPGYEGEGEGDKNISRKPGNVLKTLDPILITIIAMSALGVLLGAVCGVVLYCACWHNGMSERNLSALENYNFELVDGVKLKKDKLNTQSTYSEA
AI-2 QS modul – Vibrio harveyi AI-2 quorum sensing modulators, primary screen, JMH597 strain, luminescence/OD600 ratio. Vibrio harveyi JMH597 AI-2 luminescence/OD600 ratio, 9 h; stronger effect = lower value; strain lacks LuxN and CqsS sensors; 0 = neutral-control median. activity change, % at 7.5 µM. AID 2094, 2009. 300,000 tested, 0.4% active; in the data active = activity change below about -75%, passing the limit was not always enough;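 also: luminescence divided by OD600 gain over 9 h not by final OD600 alone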
CR mimetic SO – reduction of superoxide in aged yeast, primary screen, HTS. AID 2690, 2010. superoxide response (% of plate mean), % at 10 µM. 330,000 tested, 0.18% active. S. cerevisiae aged cells, superoxide DHE fluorescence; stronger effect = lower value;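 active = superoxide response under a set limit, about three screen SD below normal, cut at about 65% in these data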;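 also: yeast aged for seven days with compound at 30 °C before DHE staining; 100% = average MFI of all compound-treated wells on the plate with controls excluded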
V-ATPase pHluor – regulators of yeast V-ATPase proton pumping, primary screen, pHLuorin cytosolic pH fluorescence; S. cerevisiae; 350,000 tested, 0.37% active; response, % at 10 µM; in the data active = response mostly above about 7.3%, no sharp cut-off; inactive = mostly below about 5.4%; also: actives read high
* = called active by the depositor; / = no result shown; ! = not active in a repeat.

SMILES	T cruzi repl	HIF activator	CendR NRP1 mod	AI-2 QS modul	CR mimetic SO	V-ATPase pHluor
COC(=O)C1=C(C(=O)OC)[C@@H]2Nc3ccccc3[C@@]23C[C@@H](C(=O)OC)N(C(=O)COCc2ccccc2)C3=N1	-22	-2	-10	10	85	3
c1ccc2c(Nc3nnc(-c4ccncc4)s3)cccc2c1	57*	3	4	24	116	6
COc1cccc(NC(=O)CN(C)C(=O)c2cccc(NS(=O)(=O)c3ccccc3)c2)c1	/	/	30*	/	98	0
Cc1ccc(NC(=O)N2CCC(NC(=O)C(C)(C)C)CC2)cc1	-11	0	8	8	89	-2
O=C(Nc1cccnc1)c1ccc(-c2ccccc2)cc1	-15	3	14	9	83	-1
O=S1(=O)N[C@@H](Cc2ccccc2)COc2ccc(Cl)cc21	/	/	5	/	/	-3
CCCC(c1nnnn1CC1CCCO1)N1CCN(c2nc3ccccc3s2)CC1 (stereo unspecified)	0	0	-5	7	100	-4
COc1cccc(OCc2cc(C(=O)N(C)C3CCCCC3)no2)c1	/	/	3	/	/	1
Cc1cc[n+](-c2[nH]c(=O)sc2/C=N/NC([S-])=Nc2ccccc2)cc1	-3	-1	55*	26	87	-1
COc1ccccc1CNC(=O)C1CCN(S(=O)(=O)c2cccc([N+](=O)[O-])c2)CC1	17	0	5	28	113	2
CCOc1ccc(CNC(=O)CCS(=O)(=O)Cc2ccccc2C)cc1OC	6	/	3	7	96	-1
Brc1ccc2ncnc(Nc3ccc(N4CCOCC4)cc3)c2c1	62*	/	-2	20	118	-8
O=C(CNC(=O)c1cccs1)OCc1ccc(Cl)cc1	4	0	1	-79*	96	-1
COc1ccc(CN2CCN(Cc3csc(C(C)=O)c3)CC2CCO)c(C)c1C (stereo unspecified)	55*	0	-10	1	83	-3
COc1ccc(NC(C)=O)c(C)c1	-4	0	-6	18	111	10
O=C(CCC1CCCCC1)Nc1ccccc1-c1ccccc1	16	0	2	36	98	1
COc1ccc(C(=O)C2CCCN(C(=O)c3cccc(N4CCCC4=O)c3)C2)cc1OC (stereo unspecified)	-11	2	2	24	/	0
O=C(Nc1ccc(Cl)c(Cl)c1)O/N=C/c1ccncc1	-2	0	-10	-88*	97	2
COc1ccc(C2C(C(=O)Nc3ccc(F)cc3)=C(C)Nc3nc(CCCO)nn32)cc1 (stereo unspecified)	-12	0	20*	14	102	-2
CN1CCN(C(c2ccc(Cl)cc2)c2cc(Cl)c3cccnc3c2O)CC1 (stereo unspecified)	44	5	-4	-122*	117	-2
O=S(=O)(c1cccc2nsnc12)N1CCN(Cc2ccccc2)CC1	2	1	19*	5	102	1
COc1ccc(C)cc1NC(=O)CCC(=O)Nc1ccc2nc(N3CCN(C)CC3)cc(C)c2c1	65*	1	/	9	91	/
O=C(N/N=C/c1ccncc1)NC12CC3CC(CC(C3)C1)C2	25	-1	7	16	102	0
NC(=O)c1ccnc2c(O)cccc12	/	/	22	/	100	-1
Cc1cc(C)nc(SCC(=O)NC2=NN=C(c3ccc(Br)cc3)CS2)n1	68*	0	-8	32	133	0
SMILES	T cruzi repl	HIF activator	CendR NRP1 mod	AI-2 QS modul	CR mimetic SO	V-ATPase pHluor
Cc1ccc(O)c(-c2cc(C(=O)Nc3ccc(S(=O)(=O)Nc4nc(C)cc(C)n4)cc3)[nH]n2)c1	-12	0	29*	51	97	-3
CC(C)CCNC(=O)C1CCC(CNS(=O)(=O)c2cccc3nsnc23)CC1 (stereo unspecified)	56*	0	7	11	93	-2
N#Cc1c(N2CCCC2)nc(N)c2c(N)nc(N3CCCC3)cc12	19	2	32*	18	121	5
CC(C)C[C@H](NC(=O)N1CCn2c1nc1ccccc12)C(=O)NC1CCCCC1	4	0	11	6	107	6
COC(=O)c1ccc(C2c3c(oc4cc(C)c(C)cc4c3=O)C(=O)N2CCCN(C)C)cc1 (stereo unspecified)	-18	0	/	2	93	/
CC[n+]1c(/C=C/c2c[nH]c3ccccc23)ccc2cc(C)ccc21	/	/	/	/	/	8.2*
Cc1cccc(N/C=C(\[N+](=O)[O-])S(=O)(=O)c2ccccc2)c1C	82*	0	-14	3	94	6
Cc1ccccc1/C=C/c1nc2ccccc2c(=O)n1CCc1ccccc1	14	-1	40*	34	95	1
O=C(CSc1nc(=O)n(CCCN2CCOCC2)c2c1CCC2)Nc1ccccc1F	2	0	1	0	108	3
COc1cc(C(=O)NNC(=S)NC(=O)c2ccc(Cl)cc2)cc(OC)c1OC	70*	0	-8	17	97	1
O=C(OCC(=O)N1CCCC1=O)c1ccc(Cl)cc1[N+](=O)[O-]	-7	0	12	-81*	116	-1
CCc1ccc(OC(=O)CN2C(=O)c3ccccc3C2=O)cc1	-8	-3	26*	14	107	-7
O=C(NC(=S)Nc1ccc(F)c(Cl)c1)C1CC1	-16	1	4	-78*	112	-1
Cc1ccc(S(=O)(=O)CCC(=O)OCc2cc(C)ccc2C)cc1	-8	-1	27*	20	101	-2
O=C(C1CC(c2cccc(Br)c2)=NO1)N1CCc2ccccc2C1 (stereo unspecified)	4	1	-3	-72	111	-3
c1cc2c(cc1OCCNC1CCCC1)CCC2	-21	0	/	15	98	/
CC(C)c1cccc(OCCCCN(C)C)c1	65*	0	6	13	105	-2
CCn1c(=O)c2cc(C(=O)N(C)c3ccccc3F)sc2c2ccccc21	69*	0	-7	35	101	-10
O=C(CC1C(=O)NCCN1C/C=C/c1ccccc1)NCCc1cnccn1 (stereo unspecified)	-30	0	-3	23	100	1
O=C(NCCc1ccccc1)C(=O)N/N=C/c1ccc2c(c1)OCO2	-6	3	12	3	95	-2
